Experiments:
Format in all cases: ADME, organism-based
[1] = Volume of distribution at steady state in Sprague-Dawley rat at 2 mg/kg, iv by LC-MS/MS analysis; design: dose 2 mg/kg, route intravenous; conditions: in vivo, read-out: Vdss
How it was run: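 Fed male Sprague−Dawley rats (n = 3) dosed iv at 2 mg/kg in DMSO. Plasma sampled up to 16 h, quantified by LC-MS/MS. Noncompartmental analysis of total plasma concentration-time data.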

[2] = Cmax in Sprague-Dawley rat at 5 mg/kg, po by LC-MS/MS analysis; design: dose 5 mg/kg, route oral; conditions: in vivo
How it was run: (§1)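 Fasted male Sprague−Dawley rats (n = 3) given oral gavage as a suspension in 5% Tween 80/Oraplus. Blood sampled up to 16 h post dose, plasma prepared by centrifugation and assayed by LC-MS/MS. Total plasma concentration-time data analysed by noncompartmental methods.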

[3] = AUC (0 to infinity) in Sprague-Dawley rat at 5 mg/kg, po by LC-MS/MS analysis; design: time infinity, dose 5 mg/kg, route oral; conditions: plasma; how it was run: as §1
[4] = Oral bioavailability in Sprague-Dawley rat; conditions: in vivo
How it was run: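 Male Sprague−Dawley rats, n = 3 per group. Iv arm: fed animals, 2 mg/kg in DMSO. Oral arm: fasted animals, 5 or 10 mg/kg by gavage as a suspension in 5% Tween 80/Oraplus. Plasma sampled to 16 h, measured by LC-MS/MS, analysed noncompartmentally.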

[5] = Oral bioavailability in Sprague-Dawley rat at 5 mg/kg by LC-MS/MS analysis; conditions: in vivo; how it was run: as §1
[6] = Tmax in Sprague-Dawley rat at 5 mg/kg, po by LC-MS/MS analysis; design: dose 5 mg/kg, route oral; conditions: in vivo; how it was run: as §1
[7] = Plasma concentration in unilateral cartoid artery cannulated Sprague-Dawley rat model at 3 mg/kg, po after […]; design: dose 3 mg/kg, route oral

SMILES | Vd [1] [L/kg] | Cmax [2] [nM] | AUC(0-inf) [3] [µM·h] | bioavailability [4] [%] | bioavailability [5] [%] | Tmax [6] [h] | concentration at […] [7] [nM]
C[C@H](NC(=O)N1CCc2cccnc2[C@H]1c1ccc(C(F)(F)F)cc1)C(F)(F)F | 2.7 | 1580 | 12 | – | – | – | –
N#Cc1ccc(NC(=O)N2CCc3cccnc3[C@H]2c2ccc(C(F)(F)F)cc2)cc1 | – | – | – | 70 | – | – | –
C[C@H](NC(=O)N1CCc2ccccc2[C@H]1c1ccc(C(F)(F)F)c(F)c1)C(F)(F)F | 3 | 1670 | 12.1 | – | 67 | – | –
C[C@H](NC(=O)N1CCc2cccnc2[C@H]1c1ccc(C(F)(F)F)c(F)c1)C(F)(F)F | 1.7 | 3860 | 71.9 | – | 51 | 5.3 | 1270
